Values after ≈ are worked out from the molar mass of the structure shown. Active and inactive are the calls of the source. The rule behind the calls is not given here.
Columns and labels:
[1] = tested on: Mycobacterium tuberculosis; assay: Antimycobacterial activity against Mycobacterium tuberculosis H37Rv assessed as induction of cell wall disintegration at 0.05 uM after 30 mins by TEM analysis; type: functional, organism-based
THP-1 = assay: Cytotoxicity against human THP1 cells assessed as growth inhibition after 24 to 48 hrs by MTT assay; type: cell-based
Outline: (§1)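 THP-1 cells (human monocytic line) seeded at 10^4 per well and adhered with phorbol myristate acetate (20 ng/mL). Then given fresh RPMI with 10% foetal calf serum and 2 mM L-glutamine, plus compound by serial double dilution (4.68–150 µg/mL), with DMSO and no-DMSO controls. Incubated 24 or 48 h at 37 °C, 5% CO2. MTT added for 4 h, formazan dissolved in DMSO, A540 read, percentage survival calculated.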

[2] = Cytotoxicity against human THP1 cells assessed as cell viability at 37.48 ug/ml after 24 hrs by MTT assay relative to control; type: cell-based; conditions: THP-1 cells, read-out: Activity; outline: as §1
[3] = tested on: Mycobacterium tuberculosis; assay: Ratio of MBC to MIC for Mycobacterium tuberculosis H37Rv; type: functional
[4] = Cytotoxicity against human THP1 cells assessed as cell viability at 75 ug/ml after 48 hrs by MTT assay relative to control; type: cell-based; conditions: THP-1 cells, read-out: Activity; outline: as §1
[5] = Cytotoxicity against human THP1 cells assessed as cell viability at 37.48 ug/ml after 48 hrs by MTT assay relative to control; type: cell-based; conditions: THP-1 cells, read-out: Activity; outline: as §1
[6] = Cytotoxicity against human THP1 cells assessed as cell viability at 18.72 ug/ml after 24 hrs by MTT assay relative to control; type: cell-based; conditions: THP-1 cells, read-out: Activity; outline: as §1
[7] = tested on: Mycobacterium tuberculosis; assay: Antimycobacterial activity against Mycobacterium tuberculosis H37Rv after 10 days by MABA; type: functional; conditions: 240 h
Outline: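 MABA in 7H9 medium: log-phase culture passed through 8 µm filter, density set by OD600 and McFarland standards, 1 × 10^6 cells per well with drug dilutions; aerobic incubation 37 °C 10 days, then 0.02 % resazurin, overnight 37 °C. MIC = lowest concentration preventing blue-to-pink change. Triplicate; medium+inoculum and medium-only controls.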

[8] = Cytotoxicity against human THP1 cells assessed as cell viability at 150 ug/ml after 24 hrs by MTT assay relative to control; type: cell-based; conditions: THP-1 cells, read-out: Activity; outline: as §1
[9] = Cytotoxicity against human THP1 cells assessed as cell viability at 18.72 ug/ml after 48 hrs by MTT assay relative to control; type: cell-based; conditions: THP-1 cells, read-out: Activity; outline: as §1
[10] = Cytotoxicity against human THP1 cells assessed as cell viability at 75 ug/ml after 24 hrs by MTT assay relative to control; type: cell-based; conditions: THP-1 cells, read-out: Activity; outline: as §1
[11] = Cytotoxicity against human THP1 cells assessed as cell viability at 9.36 ug/ml after 48 hrs by MTT assay relative to control; type: cell-based; conditions: THP-1 cells, read-out: Activity; outline: as §1
[12] = tested on: Mycobacterium tuberculosis; assay: Bactericidal activity against Mycobacterium tuberculosis H37Rv after 4 weeks by MABA; type: functional; conditions: 672 h
[13] = Selectivity index, ratio of IC50 for cytotoxicity against human THP1 cells to MIC for Mycobacterium tuberculosis H37Rv; type: toxicity, cell-based; conditions: THP-1 cells, read-out: Selectivity Index
Outline: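 THP-1 cells, 10^4/well, adhered with PMA 20 ng/mL, in RPMI with 10 % FCS and 2 mM L-glutamine; exposed to 4.68–150 µg/mL for 24 and 48 h at 37 °C, 5 % CO2; MTT 4 h, formazan in DMSO, A540. Index = THP-1 IC50 divided by H37Rv MABA MIC.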

[14] = Cytotoxicity against human THP1 cells assessed as cell viability at 4.68 ug/ml after 48 hrs by MTT assay relative to control; type: cell-based; conditions: THP-1 cells, read-out: Activity; outline: as §1
[15] = tested on: Mycobacterium tuberculosis; assay: Antimycobacterial activity against MDR Mycobacterium tuberculosis isolate 591 after 15 days by MABA; type: functional; conditions: isolate 591, 360 h
Outline: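 MABA in 7H9 medium on MDR clinical isolate 591: filtered single-cell suspension, 1 × 10^6 cells per well with drug dilutions, aerobic 37 °C; 0.02 % resazurin added on day 15, overnight 37 °C. MIC = lowest concentration preventing blue-to-pink change. Triplicate; medium+inoculum and medium-only controls.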

[16] = Cytotoxicity against human THP1 cells assessed as cell viability at 150 ug/ml after 48 hrs by MTT assay relative to control; type: cell-based; conditions: THP-1 cells, read-out: Activity; outline: as §1
[17] = Cytotoxicity against human THP1 cells assessed as cell viability at 4.68 ug/ml after 24 hrs by MTT assay relative to control; type: cell-based; conditions: THP-1 cells, read-out: Activity; outline: as §1
[18] = Cytotoxicity against human THP1 cells assessed as cell viability at 9.36 ug/ml after 24 hrs by MTT assay relative to control; type: cell-based; conditions: THP-1 cells, read-out: Activity; outline: as §1
[19] = tested on: Mycobacterium tuberculosis; assay: Potency index, ratio of isoniazid MIC to compound MIC for antimycobacterial activity against MDR Mycobacterium tuberculosis isolate 591; type: functional
[20] = tested on: Mycobacterium tuberculosis; assay: Potency index, ratio of rifampicin MIC to compound MIC for antimycobacterial activity against MDR Mycobacterium tuberculosis isolate 591; type: functional
[21] = tested on: Mycobacterium tuberculosis; assay: Potency index, ratio of ethambutol MIC to compound MIC for antimycobacterial activity against MDR Mycobacterium tuberculosis isolate 591; type: functional
[22] = tested on: Mycobacterium tuberculosis; assay: Potency index, ratio of streptomycin MIC to compound MIC for antimycobacterial activity against MDR Mycobacterium tuberculosis isolate 591; type: functional
[23] = tested on: Mycobacterium tuberculosis; assay: Antimycobacterial activity against Mycobacterium tuberculosis H37Rv assessed as cells with vacuole formation at 4.15 uM after 30 mins by TEM analysis; type: functional, organism-based
[24] = tested on: Mycobacterium tuberculosis; assay: Bactericidal activity against MDR Mycobacterium tuberculosis isolate 591 after 4 weeks by MABA; type: functional; conditions: isolate 591, 672 h
[25] = tested on: Mycobacterium tuberculosis; assay: Ratio of MBC to MIC for MDR Mycobacterium tuberculosis isolate 591; type: functional
DNA gyrase subunit B = DNA gyrase subunit B (Escherichia coli, UniProt P0AES6); assay: Inhibition of Escherichia coli DNA gyrase-B using relaxed pUC19 DNA as substrate after 1 hr by bromophenol blue dye based agarose gel electrophoresis method
Outline: (§2)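 E. coli DNA gyrase, 1 unit, with 0.3 µg relaxed pUC19 plasmid in 1X gyrase assay buffer. Compound added as 0.2 µL from 100 µM stock; ciprofloxacin positive control, DMSO solvent control. Incubated 37 °C for 1 h, stopped with 50% glycerol/0.25% bromophenol blue. Run on 1% agarose in 0.5X TBE pH 8.3, 16 h at 30 mA, ethidium bromide stained, UV visualised for supercoiling.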

[26] = molecular target: T1, Enoyl-[acyl-carrier-protein] reductase [NADH] (Mycobacterium tuberculosis) (UniProt P9WGR1); assay: Inhibition of Mycobacterium tuberculosis H37Rv InhA expressed in Escherichia coli at 5 to 100 uM preincubated for 30 mins followed by crotonoyl-CoA substrate and NADH addition measured over 15 mins by spectrophotometric method
T1 sequence (whole entry): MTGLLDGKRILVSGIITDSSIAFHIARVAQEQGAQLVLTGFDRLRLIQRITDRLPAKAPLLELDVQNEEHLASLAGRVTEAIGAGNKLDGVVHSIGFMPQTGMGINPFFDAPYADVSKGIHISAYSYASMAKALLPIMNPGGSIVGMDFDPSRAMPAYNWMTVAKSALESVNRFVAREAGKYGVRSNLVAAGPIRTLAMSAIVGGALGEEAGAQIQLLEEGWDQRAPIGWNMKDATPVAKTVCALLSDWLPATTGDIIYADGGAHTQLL
Outline: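 Purified recombinant InhA (Rv1484, cloned in E. coli), 2 µg, preincubated 30 min with compound at 5 µM final (DMSO ≤1 % v/v) in 100 mM sodium phosphate pH 7.5; started with 100 µM NADH and 100 µM crotonoyl-CoA; A340 followed 15 min at room temperature. Triplicate.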

[27] = tested on: Mycobacterium tuberculosis; assay: Antimycobacterial activity against Mycobacterium tuberculosis H37Rv assessed as induction of cell wall disintegration at 4.15 uM after 30 mins by TEM analysis; type: functional, organism-based
[28] = molecular target: DNA gyrase subunit B (Escherichia coli) (UniProt P0AES6); assay: Inhibition of Escherichia coli DNA gyrase-B at 0.66 to 100 uM using relaxed pUC19 DNA as substrate after 1 hr by bromophenol blue dye based agarose gel electrophoresis method; outline: as §2

SMILES	IC50 (THP-1) [µM]	viability at 24 h, 37.48 ug/ml [2] [%]	Ratio [3]	viability at 48 h, 75 ug/ml [4] [%]	viability at 48 h, 37.48 ug/ml [5] [%]	viability at 24 h, 18.72 ug/ml [6] [%]	MIC [7] [µM]	viability at 24 h, 150 ug/ml [8] [%]	viability at 48 h, 18.72 ug/ml [9] [%]	viability at 24 h, 75 ug/ml [10] [%]	viability at 48 h, 9.36 ug/ml [11] [%]	MBC [12] [µM]	selectivity ratio [13]	viability at 48 h, 4.68 ug/ml [14] [%]	MIC [15] [µM]	viability at 48 h, 150 ug/ml [16] [%]	viability at 24 h, 4.68 ug/ml [17] [%]	viability at 24 h, 9.36 ug/ml [18] [%]	Ratio [19]	Ratio [20]	other results
NNC(=O)c1ccncc1 [ISONIAZID]	547	68	1.6	41	57	83	0.2 (≈ 0.0274 µg/mL)	48	67	50	74	0.3 (≈ 0.0411 µg/mL)	2740	84	2190 (≈ 300 µg/mL)	40	90	85	–	–	Activity [1]: Active
O=C(OC[C@H]1O[C@@H](n2cc(COc3ccc4c(-c5ccccc5)cc(=O)oc4c3)nn2)[C@H](OC(=O)c2ccccc2)[C@@H]1OC(=O)c1ccccc1)c1ccccc1	> 196	81	2	70	74	97	5.2 (≈ 3.97 µg/mL)	66	84	81	93	10.5 (≈ 8.02 µg/mL)	37.6	95	5.2 (≈ 3.97 µg/mL)	64	100	100	7 - 420	7 - 420	Ratio [21]: 7 - 420; Ratio [22]: 7 - 420
O=c1cc(-c2ccccc2)c2ccc(OCc3cn([C@@H]4O[C@H](CO)[C@@H](O)[C@H]4O)nn3)cc2o1	> 332	94	4	70	78	100	4.4 (≈ 1.99 µg/mL)	79	84	88	93	17.7 (≈ 7.99 µg/mL)	75.4	95	8.9 (≈ 4.02 µg/mL)	62	100	100	7 - 420	7 - 420	Ratio [21]: 7 - 420; Ratio [22]: 7 - 420
Cc1cc(=O)oc2cc(-c3cn([C@@H]4O[C@H](CO)[C@@H](O)[C@H]4O)nn3)ccc12	> 417	99	1	64	77	99	16.6 (≈ 5.97 µg/mL)	84	87	96	90	16.7 (≈ 6 µg/mL)	25	96	22.2 (≈ 7.98 µg/mL)	60	100	100	–	–	Activity [23]: Active; MBC [24]: 22.2 µM (≈ 7.98 µg/mL); Ratio [25]: 1; IC50 (DNA gyrase subunit B): 3.2 µM; inhibition [26]: Active; Activity [27]: Active; inhibition [28]: Active

Source: ChEMBL document CHEMBL4196081, “Synthesis and antimycobacterial activity of 1-(β-d-Ribofuranosyl)-4-coumarinyloxymethyl- / -coumarinyl-1,2,3-triazole” (Eur J Med Chem, 2018)
